These results are taken from ChEMBL document CHEMBL4196053, “Endoperoxide-8-aminoquinoline hybrids as dual-stage antimalarial agents with enhanced metabolic stability” (Eur J Med Chem, 2018).

The test system of one data set is Huh-7. Briefly: Cytotoxicity against human HuH7 cells assessed as reduction in cell viability at 10 uM after 48 hrs by Alamar blue assay. In kind it is cell-based. The note with it: huh-7, 48 h. The method in brief: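 Huh-7 cells seeded and infected with P. berghei sporozoites as in the liver-stage assay, with compound added about 1 h before infection and DMSO vehicle in controls. Host cell viability read by AlamarBlue fluorescence 48 h post-infection.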
For orientation: Alamar Blue is a resazurin reagent that responds to reducing activity.

Data set [1] is described as follows: Intrinsic clearance in rat liver microsomes assessed per mg protein at […] in presence of NADPH by HPLC analysis. It counts as ADME, microsome. The settings on record: read-out: CLH. For orientation: Liver microsomes are a subcellular fraction often used to study metabolism.
The test system of data set [2] is Plasmodium berghei. Briefly: Antiplasmodial activity against luciferase expressing Plasmodium berghei sporozoites infected in human HuH7 cells at 10 uM preincubated for 1 hr followed by parasite infection measured after 48 hrs by bioluminescence analysis relative to control. In kind it is functional. The essentials:
(§1)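 Huh-7 hepatoma cells (1.0 × 10^4/well) seeded the day before. Compound-containing medium added about 1 h before infection with fresh firefly luciferase-expressing P. berghei sporozoites from Anopheles stephensi salivary glands, then spun 1700 g for 5 min. DMSO vehicle in controls. Parasite load read by bioluminescence 48 h post-infection. Initial screen at fixed concentrations; EC50 from nonlinear regression of normalized dose-response data.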

Data set [3] has as its system Plasmodium berghei. Description: Antiplasmodial activity against luciferase expressing Plasmodium berghei infected in human HuH7 cells preincubated for 1 hr followed by parasite infection measured after 48 hrs by bioluminescence analysis. The settings on record: Huh-7. It counts as functional, organism-based. The method in brief: as §1
The nature of data set [4]: Cytotoxicity against human Caco2 cells assessed as reduction in cell viability after 72 hrs by neutral red dye based assay. The settings on record: Caco-2 cells. The method in brief:
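CaCo-2 cells grown in RPMI-1640 with 10% FBS and antibiotic-antimycotic at 37°C, 5% CO2. Exposed once confluent for 72 h to compound diluted in medium, organic solvent ≤1%. Medium then removed and cells washed with PBS.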

A short description of data set [5]: Selectivity index, ratio of CC50 for human Caco2 cells to IC50 for chloroquine resistant Plasmodium falciparum W2 erythrocytic ring stage. In kind it is toxicity. The settings on record: Caco-2 cells, read-out: Ratio CC50/IC50.
The subject of a further data set is Plasmodium falciparum. Briefly: Antiplasmodial activity against chloroquine resistant Plasmodium falciparum W2 erythrocytic ring stage after 48 hrs using hypoxanthine by flow cytometric analysis. In kind it is functional, organism-based. The settings on record: W2, 48 h. The essentials: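 Ring-stage W2 P. falciparum synchronized with 5% sorbitol, about 1% parasitemia in human erythrocytes. Cells fixed in 2% formaldehyde, stained with 1 nM YOYO-1, infected cells counted by flow cytometry. IC50 taken against untreated controls; two experiments, four replicates each.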
For orientation: A flow cytometer gives signals particle by particle.

A short description of data set [6]: Half life in rat liver microsomes at […] in presence of NADPH by HPLC analysis. It counts as ADME, microsome.
Data set [7] has as its system Plasmodium berghei. Description: Antiplasmodial activity against luciferase expressing Plasmodium berghei sporozoites infected in human HuH7 cells at 2 uM preincubated for 1 hr followed by parasite infection measured after 48 hrs by bioluminescence analysis relative to control. In kind it is functional. The essentials: as §1

Each structure is given as a SMILES string. Activity calls are given as the source filed them.

One may read the EC50 as the concentration needed to bring the measured effect to its halfway point. By CC50 is commonly meant the concentration that lowers cell viability or growth by half. Broadly, the half-life is the time needed for the level to fall by half in the phase considered. In the case of `COc1cc(NC(C)CCCNC(=O)C2CCC3(CC2)OOC2(OO3)C3CC4CC(C3)CC2C4)c2ncccc2c1-c1ccsc1` (configuration not stated), the Activity result is listed as “Non-Toxic” in the data set with Huh-7 and over 50% in the data set with Plasmodium berghei [7]. The microsomal CLint in data set [1] was determined as 37.4 µL/min/mg. In the data set on Plasmodium berghei [2], the result was Active. The EC50 worked out at 2110 nM with Plasmodium berghei [3] and 45 nM in the data set on Plasmodium falciparum. Besides, the CC50 at 72 h in [4] is over 50000 nM. In [5], the selectivity ratio is over 600. In data set [6], the half-life came to 37 min.

As for `COc1cc(NC(C)CCCNC(=O)C2CCC3(CC2)OOC2(OO3)C3CC4CC(C3)CC2C4)c2ncccc2c1-c1ccc(C(F)(F)F)cc1` (configuration not stated), the results for the Activity entry in the data set with Huh-7 and in the data set on Plasmodium berghei [7] were “Non-Toxic” and over 50%, respectively. In addition, the microsomal CLint in data set [1] came out at 13.9 µL/min/mg. The outcome with Plasmodium berghei [2] was Active. Moreover, the results for the half-maximal effective concentration (EC50) in the data set with Plasmodium berghei [3] and in the data set on Plasmodium falciparum were 4120 nM and 60 nM, respectively. Besides, the CC50 at 72 h in data set [4] is over 50000 nM. Besides, the selectivity ratio in [5] is over 1000. Also, in [6], the half-life is 100 min.

Turning to `COc1cc(NC(C)CCCNC(=O)C2CCC3(CC2)OOC2(OO3)C3CC4CC(C3)CC2C4)c2ncccc2c1-c1ccc(F)cc1` (configuration not stated), the Activity entry is on record as “Non-Toxic” in the data set on Huh-7 and over 50% in the data set with Plasmodium berghei [7]. Besides, in [1], the microsomal CLint was 34.6 µL/min/mg. Further, in the data set with Plasmodium berghei [2], the outcome was Active. Besides, the EC50 in the data set on Plasmodium berghei [3] came to 2380 nM; in the data set on Plasmodium falciparum, 57 nM. Besides, the CC50 at 72 h in [4] was over 50000 nM. Besides, in [5], the selectivity ratio is over 1000. For the same compound, the half-life in [6] was 40 min.
